23 compounds from ChEMBL document CHEMBL5230178, “6-Bromoindirubin-3'-oxime derivatives are highly active colistin adjuvants against Klebsiella pneumoniae” (RSC Med Chem, 2023) can be followed below.

Molecules are shown by their SMILES. Some results are limits rather than exact numbers.

What all share (assay type): functional
Experiment [1] deals with Klebsiella pneumoniae. As to the kind of experiment: Antibacterial activity against Klebsiella pneumoniae B9 assessed as inhibition of bacterial growth incubated for 16 hrs by broth microdilution method. In outline:
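Broth microdilution in CAMHB. Six-hour culture diluted to 5×10^5 CFU/mL, compound added from DMSO stock, two-fold serial dilution. MIC is the lowest concentration giving 90% growth inhibition versus untreated wells. Run in duplicate, repeated at least twice.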

Experiment [2] relates to Klebsiella pneumoniae. As to the kind of experiment: Potentiation of colistin-induced antibacterial activity against colistin resistant Klebsiella pneumoniae B9 assessed as colistin MIC at 5 uM incubated for 16 hrs by broth microdilution method. In outline: (§1)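 Bacteria grown 6 h in CAMHB, diluted to 5×10^5 CFU/mL. Fixed adjuvant concentration added from DMSO stock; an undosed aliquot gives the colistin MIC alone. Colistin serially two-fold diluted in the compound-dosed suspension. MIC taken at 90% growth inhibition versus untreated wells. Fold change is colistin MIC alone over MIC with adjuvant. Duplicate, repeated at least twice.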

The subject of experiment [3] is Klebsiella pneumoniae. As to the kind of experiment: Potentiation of colistin-induced antibacterial activity against colistin-resistant Klebsiella pneumoniae B9 assessed as fold change in colistin MIC at 5 uM incubated for 16 hrs by broth microdilution method. In outline:
as §1

For experiment [4], the system named is Klebsiella pneumoniae. As to the kind of experiment: Potentiation of colistin-induced antibacterial activity against colistin-resistant Klebsiella pneumoniae B9 assessed as colistin MIC at 3 uM incubated for 16 hrs by broth microdilution method. In outline: as §1
Experiment [5] concerns Klebsiella pneumoniae. As to the kind of experiment: Potentiation of colistin-induced antibacterial activity against colistin-resistant Klebsiella pneumoniae B9 assessed as fold change in colistin MIC at 3 uM incubated for 16 hrs by broth microdilution method. An outline of the steps: as §1
Experiment [6] concerns Klebsiella pneumoniae. As to the kind of experiment: Potentiation of colistin-induced antibacterial activity against colistin-resistant Klebsiella pneumoniae B9 assessed as colistin MIC at 1 uM incubated for 16 hrs by broth microdilution method. An outline of the steps: as §1

`O=C1Nc2c(Br)cccc2/C1=C1/Nc2ccccc2/C1=N\O`: the MIC is greater than 200 µM in experiment [1] and greater than 16 µg/mL in experiment [2].
For the compound `Cc1ccc2c(c1)C(=N\O)/C(=C1/C(=O)Nc3cc(Br)ccc31)N2`, the minimal inhibitory concentration (MIC) in experiment [2] was greater than 16 µg/mL.
As for `O=C1Nc2ccc(Cl)cc2/C1=C1/Nc2ccccc2/C1=N\O`, the MIC was greater than 200 µM in experiment [1] and greater than 16 µg/mL in experiment [2].
On the same counts, the results for `Cc1ccc2c(c1)NC(=O)/C2=C1\Nc2ccccc2\C1=N/O` are greater than 200 µM and greater than 16 µg/mL.
The like results for `O=C1Nc2cc(F)ccc2/C1=C1/Nc2ccccc2/C1=N\O` were, in that order, greater than 200 µM and greater than 16 µg/mL.
Regarding `O=C1Nc2cc(C(F)(F)F)ccc2/C1=C1/Nc2ccccc2/C1=N\O`, the MIC in experiment [1] is greater than 200 µM; in experiment [2], 8 µg/mL. The “fold change (FC)” value in experiment [3] came to 64.
Turning to `O=C1Nc2cc(Br)ccc2/C1=C1/Nc2c(cccc2C(F)(F)F)/C1=N\O`, the MIC in experiment [1] is greater than 200 µM; in experiment [2], 2 µg/mL; in experiment [4], 4 µg/mL; in experiment [6] it was 64 µg/mL. In addition, the “fold change (FC)” value in experiment [3] is on record as 256; in experiment [5], 128.
As for `O=C1Nc2cc(Br)ccc2/C1=C1/Nc2c(Cl)cc(Cl)cc2/C1=N\O`, the results for the MIC in experiment [1] and in experiment [2] were greater than 200 µM and greater than 16 µg/mL, respectively.
As to `O=C1Nc2cc(Br)ccc2/C1=C1/Nc2ccc(F)cc2/C1=N\O`, the minimum inhibitory concentration (MIC) in experiment [1] was greater than 200 µM; in experiment [2], 2 µg/mL; in experiment [4], 32 µg/mL; in experiment [6], greater than 64 µg/mL. Also, the “fold change (FC)” value in experiment [3] was 256; in experiment [5] it was 16.
Consider `Cc1cccc2c1NC(=C1\C(=O)Nc3cc(Br)ccc31)/C2=N/O`, for which the MIC in experiment [1] was greater than 200 µM; in experiment [2], 4 µg/mL. In addition, the “fold change (FC)” value in experiment [3] is listed as 128.
On the same counts, the results for `O=C1Nc2cc(Br)ccc2/C1=C1/Nc2ccc(C(F)(F)F)cc2/C1=N\O` are greater than 200 µM, 8 µg/mL and 64.
For the compound `O=C1Nc2ccccc2/C1=C1/Nc2ccccc2/C1=N\O`, the MIC in experiment [1] was greater than 200 µM; in experiment [2], greater than 16 µg/mL.
Consider `O=C1Nc2ccc(Br)cc2/C1=C1/Nc2ccccc2/C1=N\O` [INDIRUBIN 2], for which the MIC in experiment [1] is greater than 200 µM; in experiment [2] it was greater than 16 µg/mL.
`O=C1Nc2cc(Br)ccc2/C1=C1/Nc2cc(Br)ccc2/C1=N\O`: the figures for the MIC in experiment [1] and in experiment [2] were greater than 200 µM and 8 µg/mL, respectively. For the same compound, the “fold change (FC)” value in experiment [3] came out at 64.
Take `O=C1Nc2ccccc2/C1=C1/Nc2c(Cl)cccc2/C1=N\O`: the results for the MIC in experiment [1] and in experiment [2] were greater than 200 µM and greater than 16 µg/mL, respectively.
The like results for `O=C1Nc2cc(Br)ccc2/C1=C1/Nc2cc(F)ccc2/C1=N\O` were, in that order, greater than 200 µM and greater than 16 µg/mL.
The like results for `O=C1Nc2cc(Br)ccc2/C1=C1/Nc2ccc(-c3ccccc3)cc2/C1=N\O` were, in that order, greater than 200 µM and greater than 16 µg/mL.
On to `O=C1Nc2cc(Cl)ccc2/C1=C1/Nc2ccccc2/C1=N\O`, for which the values for the MIC in experiment [1] and in experiment [2] were greater than 200 µM and 4 µg/mL, respectively. Besides, in experiment [3], the “fold change (FC)” value is reported as 128.
With `O=C1Nc2c(Cl)cccc2/C1=C1/Nc2ccccc2/C1=N\O`, the MIC in experiment [1] was greater than 200 µM; in experiment [2] it was greater than 16 µg/mL.
On the same counts, the results for `O=C1Nc2cc(Br)ccc2/C1=C1/Nc2cc(Cl)c(Cl)cc2/C1=N\O` are greater than 200 µM and greater than 16 µg/mL.
The like results for `O=C1Nc2cc(Br)ccc2/C1=C1/Nc2c(cccc2-c2ccccc2)/C1=N\O` were, in that order, greater than 200 µM and greater than 16 µg/mL.
The like results for `COc1ccc2c(c1)NC(=O)/C2=C1\Nc2ccccc2\C1=N/O` were, in that order, greater than 200 µM and greater than 16 µg/mL.
Take `O=C1Nc2cc(Br)ccc2/C1=C1/Nc2ccc(Br)cc2/C1=N\O`: the values for the MIC in experiment [1] and in experiment [2] were greater than 200 µM and 4 µg/mL, respectively. Besides, the “fold change (FC)” value in experiment [3] is 128.
